FN deposition inh: fibronectin deposition inhibition. AH1F fibroblasts, Alexa488-fibronectin deposition fluorescence, overnight. inhibition, % at 12.6 µM. 0.086% of 350,000 active. AID 743247;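 active = mean inhibition across replicates of 30% or more, regardless of how many single replicates reach that level; inconclusive = mean under 30% yet at least half of replicates reach 30%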;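 also: positive control wells lacked labelled fibronectin entirely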
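test system = AH1F fibroblasts assembling fluorescent fibronectin matrix | quantity = 10000 AH1F cells per well | buffer or medium = DMEM plus 2% serum, read in PBS | doses = single dose, pinned | incubation = 1 h cell attachment, overnight exposure to compound and label | detection = fluorescence at 485 nm excitation, 525 nm emission | read-out basis = inhibition from reduced deposited-fibronectin fluorescence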
PGC1a acetyl inh: modulators of PGC1a acetylation. inhibition, % at 15.6 µM. 0.17% of 350,000 active. U2OS PGC1a acetylation, AlphaScreen anti-acetyl-lysine; with virally co-expressed GCN5 acetyltransferase;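 active = every replicate shows inhibition of at least 40%; inconclusive = mean inhibition at least 40% but some replicate below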;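 also: 0% = neutral control wells and 100% = positive control wells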
PglD DTNB: inhibitors of Campylobacter jejuni PglD acetyltransferase; AID 602405; 0.098% of 360,000 active; purified PglD enzyme, DTNB colorimetric CoA detection; inhibition, % at 12.5 µM; in the data active = inhibition above about 16%, passing the limit was not always enough; inconclusive = no clear call, values can overlap the other calls
rRNA inh HTS: inhibitors of bacterial rRNA selective over humanized ribosomes; E. coli WT GFP vs humanized-ribosome RFP mutants, fluorescence, 24 h; hits give low values; DMSO median 0, no signal -100; 1.6% of 350,000 active; GFP signal change (wild-type ribosome), % (concentration not given with the values); AID 720706;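 active = significant combined selectivity score with lowered wild-type GFP, culture density cut under 30%, mutant RFP and density less affected; inactive = any of these conditions unmet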
DENV2 CPE: DENV2-induced cell death inhibition; DENV2-infected cells, cytopathic effect rescue, plate reader; CPE inhibition, % at 9.99 µM; 1.7% of 350,000 active; in the data active = CPE inhibition above about 20%, passing the limit was not always enough; inconclusive = no clear call, values can overlap the other calls; tested in BHK-21 cells;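 also: 0% = median of neutral control wells and 100% = median of positive control wells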
Env fusion inh: inhibitors of HIV Env-mediated cell fusion. 1.1% of 360,000 active. HeLa-JRFL Env/CEM21 cell fusion, luciferase. inhibition, % at 12.3 µM;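 active = mean replicate inhibition score of at least 50 and every replicate individually at or above 50; inconclusive = only one of the two criteria met; inactive = mean below 50 and not all replicates reaching 50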;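 also: 0% = plate neutral controls and 100% = maraviroc near 300 nM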
An asterisk follows results filed as active; ? = inconclusive; . = not tested or not shown; [ ] = another dose, or the depositor's remark. Only some compounds are listed: those with a hit (about 3.5% of all), similar ones and a draw of the others.

SMILES	FN deposition inh	PGC1a acetyl inh	PglD DTNB	rRNA inh HTS	DENV2 CPE	Env fusion inh
COc1ccc(S(=O)(=O)Nc2ccc3c(c2)CC(=O)N([C@H](C)CO)C[C@H](C)[C@@H](CN(C)C(=O)Nc2ccc4c(c2)OCO4)O3)cc1	.	5.2	-1.2	2.9	26.1*	-7.4[16.7 µM]
C/C=C/c1ccccc1[C@H]1[C@H](C#N)N(C(=O)CN2CCOCC2)[C@H]1CO	-11.4	7.7	.	7.3	-7.0	.
C/C(=N\NC(=O)COc1ccc(C)cc1Br)c1cc([N+](=O)[O-])cs1	.	-14.0	-1.3	-23.3*	-3.8	25.5
COc1ccc(/C=N/Nc2nc3ccccc3[nH]2)c(OC)c1OC	1.1	?	.	-27.4*	-1.1	-87.3
COC(=O)c1c(NC(C)=O)sc(Cc2ccccc2)c1C	-3.7	-6.4	-0.5	.	.	14.7
O=C(N/N=C/c1cc(Br)c(O)c(Br)c1O)c1ccc2c(c1)OCCO2	13.3	2.8	-6.5	-19.2*	-0.5	0.6
COc1ccccc1N1CCN(C(=S)Nc2ccc(S(=O)(=O)N3CCOCC3)cc2)CC1	-26.5	10.2	.	-20.9	8.0	36.0
CCCNC(=O)C1(C)CCCN(Cc2ccc(C#N)cc2)C1 (stereo not drawn)	-4.9	1.2	1.6	4.8	48.0*	-10.5
CN(C)C(=O)c1ccc(-c2ccc3c(c2)[C@H]2[C@H](CCN2C(=O)C2CCCCC2)[C@H](CO)N3C)cc1	5.4	-11.5	.	-3.9	10.0	.
COc1ccc(S(=O)(=O)N[C@H]2C=C[C@H](CC(=O)N3CCN(c4ccccc4)CC3)O[C@@H]2CO)cc1	.	-0.8	-3.8	-3.0	.	59.4*[16.7 µM]
CO[C@H](CN(C)S(=O)(=O)c1ccc(F)cc1)[C@@H](C)CN([C@H](C)CO)S(=O)(=O)c1cccc(Cl)c1	0.6	-2.1	1.6	-0.2	6.8	.
O=C(O)c1cccc(-c2ccc(/C=N/Nc3ccc([N+](=O)[O-])cc3)o2)c1	2.7	0.7	-7.6	-38.5*	15.3	-11.1
O=C(C[C@H]1C=C[C@H](NS(=O)(=O)c2ccc(F)cc2)[C@@H](CO)O1)N1CCN(c2ccccc2)CC1	.	4.7	0.9	-2.5	2.5	-4.2[16.7 µM]
CO[C@H](CN(C)S(=O)(=O)c1ccc(Cl)cc1)[C@@H](C)CN([C@@H](C)CO)S(=O)(=O)c1cccc(Cl)c1	4.1	-30.4	0.2	1.5	-3.1	77.2*[16.7 µM]
Brc1ccc(CNc2ccc3ncccc3c2)cc1	-1.6	2.2	-0.3	-29.0*	10.4	22.0
C[C@@H]1CN([C@H](C)CO)C(=O)CCCn2cc(nn2)CO[C@H]1CN(C)Cc1cccc(O)c1	2.0	-2.1	-1.5	0.8	-0.9	16.7[16.7 µM]
CN1CCCC1c1cccnc1 (stereo not drawn)	.	-2.7	-4.2	4.1	116.9*	.
O=C(NCCc1ccccc1)c1ccc2c(c1)S(=O)(=O)c1cc(Cl)ccc1C2=O	7.3	-15.1	-0.6	-9.5	-4.6	-17.7
Cn1cnc(S(=O)(=O)N2CC[C@@H]3[C@H](CO)Nc4ccc(C#Cc5ccccc5)cc4[C@@H]32)c1	13.2	1.1	-0.1	-5.4	.	.
C[C@@H]1CN([C@@H](C)CO)C(=O)c2cc(-c3cncnc3)cnc2O[C@H]1CN(C)C(=O)Nc1ccc2c(c1)OCO2	.	2.9	0.9	4.8	47.0*	8.2[16.7 µM]
Cc1noc(C)c1S(=O)(=O)N(C)C[C@@H]1Oc2ccc(NC(=O)Nc3cccc4ccccc34)cc2CC(=O)N([C@@H](C)CO)C[C@@H]1C	-4.8	2.0	-2.7	-0.5	3.3	59.3*[16.7 µM]
C[C@H]1CN([C@@H](C)CO)C(=O)c2cc(/C=C/c3ccccc3)cnc2O[C@H]1CN(C)C(=O)C1CCC1	.	4.1	0.2	-3.9	5.6	4.0[16.7 µM]
Cc1ccc(S(=O)(=O)Nc2ccc3c(c2)C(=O)N([C@@H](C)CO)C[C@H](C)[C@@H](CN(C)S(=O)(=O)c2ccc(Cl)cc2)OCCCC[C@@H](C)O3)cc1	0.5	-9.1	5.1	1.9	9.1	21.7[16.7 µM]
CC(C)C#Cc1ccc2c(c1)O[C@@H](CN(C)S(C)(=O)=O)[C@H](C)CN([C@H](C)CO)S2(=O)=O	5.4	-24.9	-1.6	-6.2	-8.8	0.6[16.7 µM]
COc1ccc2c3c(n(C)c2c1)[C@H](CO)NCC31CN(C(=O)c2ccc(F)cc2)C1	.	3.9	.	-0.1	69.2*	.
SMILES	FN deposition inh	PGC1a acetyl inh	PglD DTNB	rRNA inh HTS	DENV2 CPE	Env fusion inh
CSc1nsc(SC)c1NC(=O)N1CCCCC1	.	-7.5	.	.	.	.
CCn1cc(C(=O)OCC(=O)Nc2ccc(C(C)C)cc2)c(=O)c2ccc(C)nc21	-24.1	11.5	.	-22.9*	-2.5	10.9
C[C@@H]1CN([C@H](C)CO)C(=O)c2cc(-c3cccc(C#N)c3)cnc2O[C@@H]1CN(C)Cc1cccnc1	-3.6	-7.4	5.1	1.4	1.0	.
CCc1ccc2nc(N(CCCN(C)C)C(=O)c3ccc(S(=O)(=O)N4CCc5ccccc5C4)cc3)sc2c1	16.3	.	0.4	-25.1*	0.5	22.8
O=[N+]([O-])c1ccc(N=Nc2c(Cl)cc(O)cc2Cl)cc1	14.1	-53.4	-3.1	-4.9	-2.3	85.1*
CO[C@H](CN(C)S(=O)(=O)c1cccc(Cl)c1)[C@H](C)CN([C@H](C)CO)S(=O)(=O)c1ccc(Cl)cc1	-2.9	-11.2	-0.3	2.6	-5.1	45.1[16.7 µM]
C[C@H]1CN([C@@H](C)CO)C(=O)c2cc(-c3ccc(C#N)cc3)cnc2O[C@@H]1CN(C)Cc1cncnc1	-15.8	0.0	-1.2	-2.3	13.0	-16.7[16.7 µM]
Cn1cnc(S(=O)(=O)N[C@H]2CC[C@H](CC(=O)NCC3CCCCC3)O[C@@H]2CO)c1	-14.2	8.6	2.6	0.7	-1.1	.
O=C(C[C@H]1CC[C@@H](NS(=O)(=O)c2ccccc2)[C@@H](CO)O1)N1CCN(c2ccccc2)CC1	.	.	.	-1.0	6.0	.
Cc1[nH]c2ccccc2c1/C=N/Nc1nc2ccccc2[nH]1	20.5	-79.5	-5.1	-47.0*	-23.9	-75.7
COc1ccc(S(=O)(=O)N2CCCCC2)cc1NC(=O)Cc1sc(C)nc1-c1ccc(F)cc1	-7.9	-11.8	3.6	-5.6	9.1	80.4*
NC(=S)N/N=C\c1ccccc1OCc1ccccc1	.	-16.2	7.6	-26.3*	-4.7	-22.4
C[C@@H]1CN([C@@H](C)CO)C(=O)c2cc(NS(=O)(=O)c3cccs3)ccc2O[C@H]1CN(C)S(=O)(=O)c1cccs1	.	-11.8	.	-6.8	.	-12.3[16.7 µM]
C[C@@H]1CN([C@@H](C)CO)C(=O)c2cc(N(C)C)ccc2O[C@@H](C)CCCCO[C@@H]1CN(C)C(=O)c1ccccc1	.	5.4	0.4	7.4	5.0	3.9[16.7 µM]
CCCNC(=O)N1CCC2(CC1)CN(C(=O)CCC)[C@H](CO)c1[nH]c3cc(OC)ccc3c12	.	4.4	.	1.7	20.0	.

Assay outcomes (PubChem)
